Laboratory results published in ChEMBL document CHEMBL5705901, “Exploiting selective BCL-2 family inhibitors to dissect cell survival dependencies and define improved strategies for cancer therapy” (Sci Transl Med, 2015).
Activity calls are given as the source filed them. No cut-off for these calls is given here.

What was measured:
A549 [1] = experiment: Synergistic antitumor activity against 3 times passaged human A549 cells xenografted in po dosed SCID mouse assessed as tumor growth delay in presence of docetaxel relative to control; type: functional
Summary of the method: (§1)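 Xenografts dosed with oral inhibitor plus intravenous docetaxel. TGImax = 100(1 − Tv/Cv), from mean treated and control tumor volumes; TGD = 100(T/C − 1), from median times to reach 1 cm3. Group size 5 mice (NCI-H747, A549-FP3, EBC-1, OVCAR-5), 8 (NCI-H358), 10 (NCI-H1650).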

NCI-H1650 [2] = experiment: Synergistic antitumor activity against human NCI-H1650 cells xenografted in SCID-bg mouse assessed as maximum tumor growth inhibition at 25 mg/kg, po coadministered with docetaxel once daily for 14 days relative to control; type: functional; details: NCI-H1650, 336 h, time 14 day, read-out: TGI; summary of the method: as §1
NCI-H747 = experiment: Synergistic antitumor activity against human NCI-H747 cells xenografted in po dosed SCID-bg mouse assessed as tumor growth delay in presence of docetaxel relative to control; type: functional; summary of the method: as §1
NCI-H1650 [3] = experiment: Synergistic antitumor activity against human NCI-H1650 cells xenografted in SCID-bg mouse assessed as tumor growth delay at 25 mg/kg, po coadministered with docetaxel once daily for 14 days relative to control; type: functional; details: time 14 day; summary of the method: as §1
[4] = Toxicity in po dosed SCID-bg mouse assessed as body weight loss in presence of docetaxel relative to control; type: organism-based; details: in vivo
[5] = Toxicity in Sprague-Dawley rat assessed as inhibition of […] by measuring reduction in circulating platelets at 7 mg/kg, po administered daily for 5 days and measured on day 6 by microscopic analysis; type: organism-based; details: in vivo, 144 h, time 6 day
Summary of the method: (§2)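 Male Sprague-Dawley rats, n = 10 per group: docetaxel 5 mg/kg i.v. once, or oral inhibitor daily for 5 days (30, 50 or 7 mg/kg depending on agent), alone or combined with docetaxel, against vehicles. Total neutrophil and platelet counts in blood collected on day 6; Tukey-Kramer test versus vehicle.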

OVCAR-5 [6] = experiment: Synergistic antitumor activity against human OVCAR-5 cells xenografted in po dosed SCID mouse assessed as maximum tumor growth inhibition in presence of docetaxel relative to control; type: functional; summary of the method: as §1
A549 [7] = experiment: Antitumor activity against 3 times passaged human A549 cells xenografted in po dosed SCID mouse assessed as maximum tumor growth inhibition relative to control; type: functional
EBC-1 = experiment: Synergistic antitumor activity against human EBC-1 cells xenografted in po dosed SCID-bg mouse assessed as maximum tumor growth inhibition in presence of docetaxel relative to control; type: functional; summary of the method: as §1
[8] = Toxicity in Sprague-Dawley rat assessed as inhibition of granulopoiesis by measuring reduction in neutrophil count at 7 mg/kg, po administered daily for 5 days measured on day 6 in presence of docetaxel by microscopic analysis relative to control; type: organism-based; details: in vivo, 144 h, time 6 day; summary of the method: as §2
[9] = Toxicity in po dosed SCID mouse assessed as tolerance; type: organism-based; details: in vivo
T47D = experiment: Induction of apoptosis in human T47D cells assessed as accumulation of cells with sub-G0-G1 DNA content at 1 uM incubated for 48 hrs in presence of docetaxel by flow cytometric analysis; type: functional, cell-based
ZR-75-1 = experiment: Induction of apoptosis in human ZR-75-1 cells assessed as poly(ADP-ribose) polymerase cleavage incubated for 48 hrs in presence of docetaxel by immunoblot analysis; type: functional, cell-based
HCC38 = experiment: Induction of apoptosis in human HCC38 cells assessed as accumulation of cells with sub-G0-G1 DNA content at 1 uM incubated for 48 hrs in presence of docetaxel by flow cytometric analysis; type: functional, cell-based
UAC812 = experiment: Induction of apoptosis in UAC812 (unknown origin) cells assessed as accumulation of cells with sub-G0-G1 DNA content at 1 uM incubated for 48 hrs in presence of docetaxel by flow cytometric analysis; type: functional, cell-based
MDA-MB-468 = experiment: Induction of apoptosis in human MDA-MB-468 cells assessed as increase in caspase cleavage incubated for 48 hrs in presence of docetaxel by immunoblot analysis; type: functional, cell-based
MDA-MB-361 [10] = experiment: Induction of apoptosis in human MDA-MB-361 cells assessed as accumulation of cells with sub-G0-G1 DNA content at 1 uM incubated for 48 hrs in presence of docetaxel by flow cytometric analysis; type: functional, cell-based
[11] = Antagonistic antiproliferative activity against […] (unknown origin) cells assessed as reduction in cell viability by measuring bliss sum score incubated for 72 hrs in presence of docetaxel by CellTiter-Glo cell vaibility assay; type: functional
MDA-MB-436 = experiment: Antagonistic antiproliferative activity against human MDA-MB-436 cells assessed as reduction in cell viability by measuring bliss sum score incubated for 72 hrs in presence of docetaxel by CellTiter-Glo cell vaibility assay; type: functional
SK-MES-1 = experiment: Synergistic antiproliferative activity against human SK-MES-1 cells assessed as reduction in cell viability by measuring bliss sum score incubated for 72 hrs in presence of docetaxel by CellTiter-Glo cell vaibility assay; type: functional
BT-549 = experiment: Synergistic antiproliferative activity against human BT-549 cells assessed as reduction in cell viability by measuring bliss sum score incubated for 72 hrs in presence of docetaxel by CellTiter-Glo cell vaibility assay; type: functional
BT-20 = experiment: Synergistic antiproliferative activity against human BT-20 cells assessed as reduction in cell viability by measuring bliss sum score incubated for 72 hrs in presence of docetaxel by CellTiter-Glo cell vaibility assay; type: functional
MDA-MB-361 [12] = experiment: Synergistic antiproliferative activity against human MDA-MB-361 cells assessed as reduction in cell viability by measuring bliss sum score incubated for 72 hrs in presence of docetaxel by CellTiter-Glo cell vaibility assay; type: functional
OVCAR-5 [13] = experiment: Synergistic antiproliferative activity against human OVCAR-5 cells assessed as reduction in cell viability by measuring bliss sum score incubated for 72 hrs in presence of docetaxel by CellTiter-Glo cell vaibility assay; type: functional
A549 [14] = experiment: Synergistic antiproliferative activity against human A549 cells assessed as reduction in cell viability by measuring bliss sum score incubated for 72 hrs in presence of docetaxel by CellTiter-Glo cell vaibility assay; type: functional
DU-4475 = experiment: Synergistic antiproliferative activity against human DU-4475 cells assessed as reduction in cell viability by measuring bliss sum score incubated for 72 hrs in presence of docetaxel by CellTiter-Glo cell vaibility assay; type: functional
HCC1569 = experiment: Synergistic antiproliferative activity against human HCC1569 cells assessed as reduction in cell viability by measuring bliss sum score incubated for 72 hrs in presence of docetaxel by CellTiter-Glo cell vaibility assay; type: functional
[15] = Synergistic antiproliferative activity against human HCC1500 cells assessed as reduction in cell viability by measuring bliss sum score incubated for 72 hrs in presence of docetaxel by CellTiter-Glo cell vaibility assay; type: functional
MDA-MB-231 = experiment: Synergistic antiproliferative activity against LC3 positive human MDA-MB-231 cells assessed as reduction in cell viability by measuring bliss sum score incubated for 72 hrs in presence of docetaxel by CellTiter-Glo cell vaibility assay; type: functional
HCC1806 = experiment: Synergistic antiproliferative activity against human HCC1806 cells assessed as reduction in cell viability by measuring bliss sum score incubated for 72 hrs in presence of docetaxel by CellTiter-Glo cell vaibility assay; type: functional

Cc1c(-c2ccc(N3CCc4cccc(C(=O)Nc5nc6ccccc6s5)c4C3)nc2C(=O)O)cnn1CC12CC3CC(CC(C3)C1)C2 gave an Activity (A549 [1]) of 131%, an inhibition in vivo at 25 mg/kg (NCI-H1650 [2]) of 98% and an Activity (NCI-H747) of 167%. The Activity (NCI-H1650 [3]) was 170%, the Activity [4] was less than 9% and the Activity [5] was “Toxic”. For the same compound, the TGI (OVCAR-5 [6]) was 57%, the TGI (A549 [7]) was 67% and the TGI (EBC-1) was 88%. For the same compound, the Activity [8] was “Toxic” and the Activity [9] was “Non-Toxic”.
In the case of CC1(C)CCC(c2ccc(Cl)cc2)=C(CN2CCN(c3ccc(C(=O)NS(=O)(=O)c4ccc(N[C@H](CCN5CCOCC5)CSc5ccccc5)c(S(=O)(=O)C(F)(F)F)c4)cc3)CC2)C1 [NAVITOCLAX], the Activity (T47D) was “Active”, the Activity (ZR-75-1) was “Active” and the Activity (HCC38) was “Active”. For the same compound, the Activity (UAC812) was “Active”, the Activity (MDA-MB-468) was “Active” and the Activity (MDA-MB-361 [10]) was “Active”.
In the case of CN(C)CC#Cc1ccc(OCCCc2sc(N3CCc4cccc(C(=O)Nc5nc6ccccc6s5)c4C3)nc2C(=O)O)c(F)c1 [A-1155463], the Activity_index [11] was -269, the Activity_index (MDA-MB-436) was -96 and the Activity_index (SK-MES-1) was 152. For the same compound, the Activity_index (BT-549) was 117, the Activity_index (BT-20) was 260 and the Activity_index (MDA-MB-361 [12]) was 110. For the same compound, the Activity_index (OVCAR-5 [13]) was 706, the Activity_index (A549 [14]) was 137 and the Activity_index (DU-4475) was 229. For the same compound, the Activity_index (HCC1569) was 185, the Activity_index [15] was 146 and the Activity_index (MDA-MB-231) was 305. The Activity_index (HCC1806) was 224.
